Results: ChEMBL document CHEMBL4513216, “Probing the Open Global Health Chemical Diversity Library for Multistage-Active Starting Points for Next-Generation Antimalarials” (ACS Infect Dis, 2020)

Assay: Toxicity liver stage against HepG2, at 10uM
Type: cell-based
Set-up: test concentration 10 uM, cell line HepG2-A16-CD81EGFP
Conditions: human, HepG2-A16-CD81EGFP cells; read-out: INHIBITION
In short: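 Uninfected HepG2-A16-CD81EGFP cells, 3 × 10^3 per well, 1536-well, plated on prespotted compound at 10 μM final, parasite-free screening media added to match infected plates; puromycin 10 μM positive, DMSO 0.5% negative; run in parallel with 48 h PbLuc assay at 37 °C, 5% CO2; viability by CellTiter-Glo luminescence, normalized to controls.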

SMILES | cytotoxicity at 10 µM [%]
Cc1nc2ccccc2n1Cc1cc(C(=O)N(C)C2CCOCC2)no1 | 25.7
CCOC(=O)C(C)NC(=O)CCc1ccc(F)cc1 (stereo not drawn) | -9.92
COC(=O)[C@H]1C[C@@H](O)CCN1S(=O)(=O)c1c(C)cc(OC)c(C)c1C | -16.2
NC(=O)C1CCCN(c2ncnc3c2Cc2ccccc2OC3)C1 (stereo not drawn) | -5.64
Cc1nn(C)c(N2CCOCC2)c1CNC1COc2ccccc2C1 (stereo not drawn) | -17.9
CNc1cnc(CC2COCCN(Cc3ccccc3)C2)cn1 (stereo not drawn) | 10.9
c1ccc(N2CCOC3(CCCN(c4ncccn4)C3)C2)nc1 (stereo not drawn) | -103
COC(=O)C1CCCCN1C(=O)c1ccccc1F (stereo not drawn) | 8.96
Cc1cnc(CN(C)C2CCN(Cc3ccccc3C#N)C2)o1 (stereo not drawn) | 1.08
CCCc1noc(CN2CCCCC2Cn2cncn2)n1 (stereo not drawn) | 4.84
COCc1nccc(C2CCCN(Cc3ccc(C#N)cc3)C2)n1 (stereo not drawn) | 6.45
Cc1ccc2nc(CN3CCCCC3CCn3cccn3)cn2c1 (stereo not drawn) | 7.31
CC(C)C[C@@H](C(N)=O)n1cc(-c2cncnc2)nn1 | 3.28
CN(C)C(=O)c1ccn(-c2ccc3ccccn23)n1 | 6.98
Cc1cccc(CN2C[C@@H]3CN(C(=O)c4cnoc4C)C[C@@H]3C2=O)n1 | 5.71
O=C(c1ccc(C2CCCO2)s1)N1CCN(c2ccccc2F)CC1 (stereo not drawn) | -15.1
CCc1nc(C2CCCN2C(=O)c2ccc3c(c2)nnn3CC)no1 (stereo not drawn) | 4.5
CCOCC1CN(CC2CC2)Cc2cnn(C)c21 (stereo not drawn) | -90.4
CCn1nnc2c1C(COC)CN(C(=O)Cc1ccccn1)C2 (stereo not drawn) | 4.64
CN(C)c1nc2c(c(N(C)C)n1)CCN(C(=O)CN1C[C@H]3CC[C@@H]1C3)C2 | 4.45
CCn1ncc(CN2CCc3c(nc(-c4cccnc4)[nH]c3=O)C2)c1C | 1.34
O=C(Nc1cccnc1)[C@H]1C[C@H]2CN(Cc3ccc(F)cc3)C[C@@H]1O2 | -82.9

SMILES | cytotoxicity at 10 µM [%]
CNCC(=O)Nc1cccc(-c2cnc(NCCO)nc2)c1 | -6.94
Cn1cnnc1-c1ccnc(NCc2ccccc2)c1 | -4.98
O=S(=O)(NCCc1c[nH]c2ccc(F)cc12)C1CCOCC1 | 4.13
Brc1cccc(C2(CNCc3cc[nH]c3)CCOCC2)c1 | 8.95
CC(NC(=O)c1sccc1C1CC1)c1ccc2c(c1)CC(=O)N2 (stereo not drawn) | 1.66
O=C(c1cccnc1SC/C=C/c1ccccc1)N1CC[C@H](O)C1 | -9.66
CCN(Cc1ccoc1)C(=O)Nc1ccccc1CN(C)C(C)=O | 4.55
CN(Cc1ccc(-n2ccnc2)cc1)Cc1ncc[nH]1 | 3.69
Cc1cnc(C)c(N2CCC(C(=O)O)(n3ccc(C(C)(C)C)n3)CC2)n1 | 20.4
Cc1cc(C)n(Cc2ccc(C(=O)NCCN3CCOCC3)cc2)n1 | -14.8
CNC(=O)[C@@H](c1ccccc1)N1CCC[C@H]1C(=O)NCc1ccccn1 | 5.62
COCCNC(=O)c1nnn(Cc2ccccc2)c1OC | 11.6
CCNC(=O)c1c2c(N3CCN(C)CC3)ncnc2n2ccccc12 | -74.8
CN(C)CC(=O)N1CCc2cccc(S(=O)(=O)N3CCOCC3)c2C1 | 6.8
COCC(O)CN1CCC(NC(=O)c2ccccc2Cl)CC1 (stereo not drawn) | -4.87
CNC(=O)NCC1CCC2(CCN(C(=O)c3cccnc3)CC2)CO1 (stereo not drawn) | -94.9
CCN(CC1CCCN(CCc2cccc(OC)c2)C1)C(=O)CO (stereo not drawn) | 9.34
Cc1cc(I)c2c(c1)C(=O)C(CN1CCCC1)(CN1CCCC1)CO2 | -6.86
COCCNC(=O)[C@H]1C[C@@](CC(C)C)(C(=O)O)N(C)[C@H]1c1cccnc1 | -6.16
O=C(c1cnc2ccc(F)cc2c1NCc1ccccn1)N1CCCC1 | 3
Cc1nccn1C1(C(=O)O)CCN(Cc2ccc3nsnc3c2)CC1 | -4.97
CN1CCN(C2CCN(CCOc3ccc(F)cc3)CC2)C1=O | -7.8

SMILES | cytotoxicity at 10 µM [%]
CN(C)C(=O)NC1COC2(CCN(Cc3ccc(Cl)c(F)c3)CC2)C1 (stereo not drawn) | -76.4
CCc1cccc2cc(CNCCOC)c(=O)[nH]c12 | 1.47
CCc1cc(N[C@H](C(N)=O)[C@@H](C)CC)n2nccc2n1 | 2.99
Cc1cccc(CN2CCc3[nH]nc(C(=O)N4CCNC(=O)C4)c3C2)n1 | 18.2
Cc1cc(C(=O)O)c2c(Br)cccc2n1 | -0.575
Fc1cnc(N2CCN3C[C@H](Oc4cncnc4)C[C@H]3C2)nc1 | -5.38
CS(=O)(=O)N1CCCC(c2nc(-c3ccccc3)c[nH]2)C1 (stereo not drawn) | 2.44
COc1ccc(-c2cc(C3(O)CCN(C)CC3)on2)cc1 | 3.89
O=C(CNc1ccccc1Cl)Nc1cc(-n2cnnn2)ccc1F | -4.38
O=C(CCc1ccccc1Br)NS(=O)(=O)c1ccc2c(c1)OCCO2 | -10.7
CCC(NC(=O)c1ccco1)c1nc(C(F)(F)F)cs1 (stereo not drawn) | -0.183
CC(=O)NC[C@]1(O)CCN(C(=O)c2ccc(F)c(Cl)c2)C[C@H]1O | 1.47
CCNC(=O)C1(Cc2ccc(-c3ccccc3)cc2)CCCNC1 (stereo not drawn) | -3.73
CCc1ccc2occ(CC(=O)N3CCC4(CCCN(C)C4=O)C3)c2c1 (stereo not drawn) | -14.5
CCC(CC)c1cc(CNC(=O)N2CCC(n3cncn3)CC2)on1 | -4.16
COc1ccc(OCc2cc(C(=O)N3CCN[C@H](C)C3)n[nH]2)c(Cl)c1 | -11.7
CNS(=O)(=O)c1cccc(C(C)NCc2ccc(C)c(C)c2)c1 (stereo not drawn) | 3.92
CCOc1cc(C(=O)N2CC=C(c3ccc(O)cc3)CC2)ccn1 | -4.89
CNc1ccnc(NCCC(=O)Nc2ccccc2C)n1 | -1.53
COc1ccc(Cl)cc1CS(=O)(=O)Cc1nc(C2CC2)no1 | 3.43
O=C1CN(Cc2cn(CC3CCCN(C4CCSCC4)C3)nn2)CCN1 (stereo not drawn) | -49.3
CN(Cc1ccccc1)C(=O)CSc1ccc2c(c1)OCCO2 | -9.48

SMILES | cytotoxicity at 10 µM [%]
N#Cc1cccnc1N1CCCN(C(=O)CCc2cccs2)CC1 | -15.8
COc1cc(CNc2cnn(C(C)(C)C)c(=O)c2Cl)ccn1 | 55.9
COc1c(C)cnc(CN2CCCCC2CCN2CCOCC2)c1C (stereo not drawn) | -4.27
NC(=O)c1ccc(CN2CCC(N3CCCCC3)CC2)cc1 | -7.55
COc1cc(N2CC[C@@H]3O[C@@H](c4ccnc(C)n4)C[C@H]3C2)ncn1 | 23.1
Cc1ccnc(NC(=O)CCc2cnn(C)c2C)c1 | 0.107
CNc1nc2c(s1)C(c1c(Cl)cccc1Cl)CC(=O)N2 (stereo not drawn) | -10.4
CCC(C)(C)n1nnnc1C(c1cccs1)N1CCc2ccccc2C1 (stereo not drawn) | 0.237
Cc1cc2c(=O)n3c(nc2s1)CCN(Cc1cnc(C)n1C)CC3 | -7.73
Cc1cnn(C2CCCN(C(=O)Cc3n[nH]c4ccccc34)C2)c1 (stereo not drawn) | -6.8
Cc1ccc(CN2CC[C@@H]3[C@H]2CCC(=O)N3Cc2ccncc2)s1 | -65.6
CN(C)CC1COCCN1C(=O)C1(c2cccs2)CCCC1 (stereo not drawn) | -9.52
Cc1nccc(N2C[C@H](NC(=O)CNS(C)(=O)=O)[C@@H](C3CC3)C2)n1 | -13.8
Nc1cc(N2CCCC(CO)(Cc3ccccc3F)C2)nc(N)n1 (stereo not drawn) | 12.8
COC[C@@]12CCC[C@@H]1CN(C(=O)COc1ccccc1OC)C2 | -106
CC(C)C(O)C(=O)N1CCC2(CC1)c1nc[nH]c1CCN2S(C)(=O)=O (stereo not drawn) | -0.232
O=C(NCC1CC1)C12CC(CN1Cc1nccs1)C2 | -4.6
CC(=O)N1CCOC2(CCN(C(=O)c3cnoc3C)CC2)C1 | -0.0788
CN1CC[C@]2(CN(C(=O)[C@H]3CCCO3)C[C@H]2c2ccccc2)C1=O | 8.49
Cc1nn(C(C)C)c(C)c1NC(=O)Nc1cccnc1N1CCCC1 | -5.79
O=C(O)[C@@H]1CN(C(=O)Cc2ccccc2Cl)C[C@H]1C1CC1 | 9.53
O=C(NCC1CCCCC1)N1C[C@@H]2C[C@H](C(=O)N3CCOCC3)[C@H](C1)O2 | -99.4

SMILES | cytotoxicity at 10 µM [%]
O=C(CC1CCN(c2ncnc3ccccc23)CC1)N1CCCC1 | 35.1
CC(C)[C@H]1CN(Cc2ccccc2C#N)C[C@@H]1NC(=O)C1CCOCC1 | 1.47
COc1ccc2nnc(CCC(=O)Nc3nc4c(s3)CCCC4)n2n1 | -6.98
Cn1cccc1C(=O)N1CCc2ccc(=O)n(C)c2CC1 | -0.756
O=C(NCC1CCOC1)c1csc(Cc2ccccc2)n1 (stereo not drawn) | -118
Cc1ccccc1CNC(=O)C1CCN(Cc2nccn2C)CC1 | -17.9
Cc1nc(N(C)C)nc(N2CCC3(CC2)CNC(=O)O3)c1C | 14.9
Cc1noc(C)c1CCc1nc(C2CCOC2)no1 (stereo not drawn) | -4
CS(=O)(=O)CCCN(CCc1cccc(F)c1)C1CC1 | -18.3
COCCN1CCOCC12CCN(c1cnccn1)CC2 | -102
Nc1nnc(C2CC(=O)N(c3ccccc3)C2)s1 (stereo not drawn) | 4.23
CC(Cn1cccn1)NS(=O)(=O)Cc1ccccc1 (stereo not drawn) | 6.8
O=C(c1cc(F)cc(Cl)c1)N1CCN(CCO)[C@@H]2CS(=O)(=O)C[C@@H]21 | -2.24
CNC(=O)NC(=O)CN1CCC(c2cccc(F)c2)C1 (stereo not drawn) | -8.75
c1ccc(CN2CCc3ncnc(-c4ccsc4)c3CC2)nc1 | 3.91
COCCN1C[C@@H]2[C@@H](OC)CCN(C(=O)Cc3ccsc3)[C@@H]2C1 | 7.68
COCc1nc2n(n1)CCCC2Nc1nc(C2CC2)ns1 (stereo not drawn) | 17
O=C(C1CCOCC1)N1CCN2C(=O)N(Cc3ccc(F)cc3)C[C@H]2C1 | -1.34
CC(c1ccco1)N(C)Cc1cc2cc3c(cc2[nH]c1=O)OCO3 (stereo not drawn) | 2.59
Cc1cccc(CN2C[C@@H]3CN(C(=O)C4CCOC4)C[C@@H]3C2=O)c1 (stereo partly drawn) | -114
